Blank lines part the entries; values can stand above or below the molecule they belong to. Active and inactive are the calls of the source. The calls are words filed in the database; no cut-off is given here.
Key:
[1] = target: T1, UDP-N-acetylbacillosamine N-acetyltransferase (Campylobacter jejuni subsp. jejuni serotype O:2 (strain ATCC 700819 /NCTC 11168), UniProt Q0P9D1); test: Inhibition of Campylobacter jejuni NCTC 11168 PglD acetyltransferase expressed in Escherichia coli BL-21(DE3) strain (Stratagene) assessed as release of CoASH preincubated for 30 mins followed by addition of 300 uM AcCoA and 500 uM UDP-4-aminosugar as substrate by Ellman's method
T1 sequence (Q0P9D1 whole entry): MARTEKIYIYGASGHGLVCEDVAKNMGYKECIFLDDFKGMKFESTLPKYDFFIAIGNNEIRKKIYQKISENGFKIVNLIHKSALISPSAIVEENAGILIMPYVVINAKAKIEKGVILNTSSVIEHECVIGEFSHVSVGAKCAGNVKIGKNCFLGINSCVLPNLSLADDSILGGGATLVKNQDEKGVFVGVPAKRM
Outline: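 Continuous DTNB read-out of CoASH release. Inhibitor (DMSO stock) preincubated 30 min at RT with PglD in 50 mM HEPES pH 7.8, 1 mM MgCl2, 0.05 mg/mL BSA, 0.001% Triton X-100. […] Initial rates over 5 min at RT, A412. IC50 derived.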

[2] = target: T2, UDP-N-acetylbacillosamine N-acetyltransferase (Campylobacter jejuni subsp. jejuni serotype O:2 (strain ATCC 700819 /NCTC 11168)) (UniProt Q0P9D1); test: Binding affinity to Campylobacter jejuni NCTC 11168 PglD acetyltransferase expressed in Escherichia coli BL-21(DE3) strain (Stratagene) assessed as change in melting temperature at 100 uM by Sypro orange dye-based differential scanning fluorimetry
T2 sequence (whole entry): T1 sequence (Q0P9D1 whole entry)

[3] = target: T1, UDP-N-acetylbacillosamine N-acetyltransferase; test: Inhibition of Campylobacter jejuni NCTC 11168 PglD acetyltransferase expressed in Escherichia coli BL-21(DE3) strain (Stratagene) assessed as release of CoASH preincubated for 45 mins followed by addition of AcCoA and UDP-4-aminosugar measured after 30 mins by fragment-based high-throughput screening analysis
Outline: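 End-point screen with compounds at 10 μM final. Started with 100 μM UDP-4-aminosugar, quenched at 30 min with 2 mM DTNB, 1 mM EDTA, 20% 1-propanol (final). Developed 5 min, read at 405 nm.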

[4] = target: T1, UDP-N-acetylbacillosamine N-acetyltransferase; test: Competitive inhibition of Campylobacter jejuni NCTC 11168 PglD acetyltransferase expressed in Escherichia coli BL-21(DE3) strain (Stratagene) assessed as release of CoASH preincubated for 30 mins followed by addition of UDP-4-aminosugar and 2 fold excess AcCoA as substrate by Ellman's method
Outline: (§1)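 Same continuous DTNB-coupled PglD assay: 30 min RT inhibitor–enzyme preincubation, 3 nM PglD, HEPES pH 7.8 buffer, A412 initial rates over 5 min. IC50 determined while raising one substrate above standard (300 μM AcCoA, 500 μM UDP-4-amino-sugar): AcCoA raised 2- or 5-fold, or UDP-4-amino-sugar raised to higher levels.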

[5] = target: T1, UDP-N-acetylbacillosamine N-acetyltransferase; test: Competitive inhibition of Campylobacter jejuni NCTC 11168 PglD acetyltransferase expressed in Escherichia coli BL-21(DE3) strain (Stratagene) assessed as release of CoASH preincubated for 30 mins followed by addition of UDP-4-aminosugar and 5 fold excess AcCoA as substrate by Ellman's method; outline: as §1
[6] = target: T2, UDP-N-acetylbacillosamine N-acetyltransferase (Campylobacter jejuni subsp. jejuni serotype O:2 (strain ATCC 700819 /NCTC 11168)); test: Competitive inhibition of Campylobacter jejuni NCTC 11168 PglD acetyltransferase expressed in Escherichia coli BL-21(DE3) strain (Stratagene) assessed as release of CoASH preincubated for 30 mins followed by addition of AcCoA and higher levels of UDP-4-aminosugar as substrate by Ellman's method; outline: as §1
[7] = target: T2, UDP-N-acetylbacillosamine N-acetyltransferase (Campylobacter jejuni subsp. jejuni serotype O:2 (strain ATCC 700819 /NCTC 11168)); test: Effect on quaternary structure of Campylobacter jejuni NCTC 11168 PglD acetyltransferase expressed in Escherichia coli BL-21(DE3) strain (Stratagene) assessed as hydrodynamic radius of apo PgID at 250 uM by dynamic light scattering method (reference value: 34 Angstrom)
Outline: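 DLS on 25 μM PglD with or without 250 μM inhibitor in 50 mM HEPES 7.5, 100 mM NaCl, 3% DMSO final. Scattering measured at 90° with 685 nm laser. Radius and polydispersity index derived with a Rayleigh scattering model.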

[8] = target: T2, UDP-N-acetylbacillosamine N-acetyltransferase (Campylobacter jejuni subsp. jejuni serotype O:2 (strain ATCC 700819 /NCTC 11168)); test: Effect on quaternary structure of Campylobacter jejuni NCTC 11168 PglD acetyltransferase expressed in Escherichia coli BL-21(DE3) strain (Stratagene) assessed as polydispersity index of PgID at 250 uM by dynamic light scattering method (reference value: 31%)
Outline: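 Recombinant C. jejuni PglD (His8-TEV construct, tag removed, Ni-NTA then size-exclusion purified) at 25 μM, with or without 250 μM inhibitor, in 50 mM HEPES 7.5, 100 mM NaCl, 3% DMSO final. Scattering measured at 90° with 685 nm laser; analysed with Rayleigh scattering model to give radius and polydispersity index.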

Compound: CNc1nc(CCc2cccc(NC(C)=O)c2)nc2sc(C(=O)O)c(C)c12
IC50 [1]: 3500 nM

Compound: Cc1c(C(=O)O)sc2nc(CCc3ccccc3)nc(NCCc3ccccc3F)c12
ΔTm [2]: 13.2 °C
IC50 [1]: 480 nM

Compound: CNc1nc(CCc2ccc3c(c2)OCO3)nc2sc(C(=O)O)c(C)c12
ΔTm [2]: 7.4 °C
IC50 [1]: 1800 nM

Compound: CC(=O)Nc1ccc(CCc2nc(NCCN)c3c(C)c(C(=O)O)sc3n2)cc1
ΔTm [2]: 5.3 °C
IC50 [1]: 1400 nM

Compound: CC(=O)Nc1ccc(CCc2nc(NCCc3ccccn3)c3c(C)c(C(=O)O)sc3n2)cc1
ΔTm [2]: 11.5 °C
IC50 [1]: 280 nM

Compound: Cc1c(C(=O)O)sc2nc(CCc3ccccc3)nc(NCCc3ccc4c(c3)OCO4)c12
ΔTm [2]: 11.5 °C
IC50 [1]: 590 nM

Compound: CNc1nc(CCc2ccccc2NC(C)=O)nc2sc(C(=O)O)c(C)c12
IC50 [1]: 9000 nM

IC50 [3]: 122 µM
Compound: Cc1c(C(=O)O)sc2nc(C(C)C)[nH]c(=O)c12

Compound: CNc1nc(CCCCc2ccccc2)nc2sc(C(=O)O)c(C)c12
ΔTm [2]: 7.4 °C
IC50 [1]: 4100 nM

Compound: CNc1nc(CCc2cccc(F)c2)nc2sc(C(=O)O)c(C)c12
ΔTm [2]: 8.9 °C
IC50 [1]: 2300 nM

Compound: Cc1c(C(=O)O)sc2nc(CCc3ccccc3)nc(NCc3ccccc3)c12
IC50 [1]: 4500 nM

Compound: Cc1c(C(=O)O)sc2nc(CCc3ccccc3)nc(NCCc3ccccn3)c12
ΔTm [2]: 12.5 °C
IC50 [1]: 420 nM

Compound: CO[C@@H](CNc1nc(C[C@@H](C)c2ccccc2)nc2sc(C(=O)O)c(C)c12)c1ccccc1
IC50 [1]: 870 nM

Compound: CNc1nc(CCc2cccc(Cl)c2)nc2sc(C(=O)O)c(C)c12
ΔTm [2]: 9.4 °C
IC50 [1]: 2100 nM

Compound: Cc1c(C(=O)O)sc2nc(CCc3ccccc3)nc(NCCc3ccncc3)c12
ΔTm [2]: 12 °C
IC50 [1]: 390 nM

Compound: CNc1nc(CCc2ccccc2)nc2sc(C(=O)O)c(C)c12
ΔTm [2]: 7.4 °C
IC50 [1]: 2200 nM

Compound: CNc1nc(CCc2cccc(OC)c2)nc2cc(C(=O)O)sc12
ΔTm [2]: 5.9 °C
IC50 [1]: 1400 nM

Compound: Cc1ccc(CCNc2nc(CCc3ccccc3)nc3sc(C(=O)O)c(C)c23)cc1
IC50 [1]: 720 nM

Compound: CNc1nc(CCc2ccc(NC(C)=O)cc2)nc2sc(C(=O)O)c(C)c12
IC50 [1]: 2400 nM

Compound: COc1cc(CCNc2nc(CCc3ccccc3)nc3sc(C(=O)O)c(C)c23)cc(OC)c1
IC50 [4]: 630 nM
IC50 [5]: 1400 nM
IC50 [1]: 370 nM
inhibition [6]: Active

Compound: CNc1nc(CCc2cccc(OC)c2)nc2sc(C(=O)O)c(C)c12
ΔTm [2]: 8.4 °C
IC50 [1]: 1100 nM

Compound: CO[C@H](CNc1nc(C[C@@H](C)c2ccccc2)nc2sc(C(=O)O)c(C)c12)c1ccccc1
ΔTm [2]: 9.9 °C
IC50 [1]: 420 nM

IC50 [3]: 8400 µM
Compound: O=C(O)c1cc(-c2ccco2)[nH]n1

Compound: Cc1c(C(=O)O)sc2nc(CCc3ccccc3)nc(NCCc3cccnc3)c12
ΔTm [2]: 12 °C
IC50 [1]: 340 nM

Compound: CO[C@H](CNc1nc(CCc2ccc(NC(C)=O)cc2)nc2sc(C(=O)O)c(C)c12)c1ccccc1
Activity [7]: 36 Angstrom
ΔTm [2]: 12.5 °C
IC50 [1]: 270 nM
Activity [8]: 24%

Compound: COc1cccc(CCNc2nc(CCc3ccccc3)nc3sc(C(=O)O)c(C)c23)c1
IC50 [1]: 450 nM

Compound: Cc1c(C(=O)O)sc2nc(CCc3ccccc3)nc(NCCc3ccccc3)c12
ΔTm [2]: 13.2 °C
IC50 [1]: 1400 nM

Compound: CNc1nc(CCCc2ccccc2)nc2sc(C(=O)O)c(C)c12
ΔTm [2]: 7.9 °C
IC50 [1]: 4400 nM

Compound: CO[C@H](CNc1nc(C[C@H](C)c2ccccc2)nc2sc(C(=O)O)c(C)c12)c1ccccc1
ΔTm [2]: 10.4 °C
IC50 [1]: 1100 nM

Compound: Cc1c(C(=O)O)sc2nc(CCc3ccccc3)nc(NC3Cc4ccccc4C3)c12
IC50 [1]: 1000 nM

Compound: COc1ccc(CCNc2nc(CCc3ccccc3)nc3sc(C(=O)O)c(C)c23)cc1
IC50 [1]: 540 nM

Compound: Cc1cccc(CCNc2nc(CCc3ccccc3)nc3sc(C(=O)O)c(C)c23)c1
IC50 [1]: 420 nM

Compound: Cc1c(C(=O)O)sc2nc(CCc3ccccc3)nc(NCCc3ccc(F)cc3)c12
IC50 [1]: 420 nM

Compound: Cc1ccccc1CCNc1nc(CCc2ccccc2)nc2sc(C(=O)O)c(C)c12
ΔTm [2]: 14.3 °C
IC50 [1]: 250 nM

Compound: Cc1c(C(=O)O)sc2nc(CCc3ccccc3)nc(NCCc3cccc(F)c3)c12
IC50 [1]: 390 nM

Compound: Cc1c(C(=O)O)sc2nc(CCc3ccccc3)nc(NCCN)c12
ΔTm [2]: 3.6 °C
IC50 [1]: 1600 nM

Compound: CO[C@@H](CNc1nc(C[C@H](C)c2ccccc2)nc2sc(C(=O)O)c(C)c12)c1ccccc1
ΔTm [2]: 9.4 °C
IC50 [1]: 2000 nM

Compound: CNc1nc(CCc2ccccc2)nc2cc(C(=O)O)sc12
ΔTm [2]: 4.8 °C
IC50 [1]: 3900 nM

Compound: COc1ccccc1CCNc1nc(CCc2ccccc2)nc2sc(C(=O)O)c(C)c12
ΔTm [2]: 13.7 °C
IC50 [1]: 480 nM

Compound: Cc1c(C(=O)O)sc2nc[nH]c(=O)c12
IC50 [3]: 860 µM

Compound: Cc1c(C(=O)O)sc2nc(/C=C/c3ccc4[nH]ccc4c3)[nH]c(=O)c12
IC50 [3]: 1 µM

Compound: CNc1nc(CCc2cccc(C(F)(F)F)c2)nc2sc(C(=O)O)c(C)c12
ΔTm [2]: 7.4 °C
IC50 [1]: 4600 nM
